These results are taken from ChEMBL document CHEMBL1125409, “Synthesis and biological activity of acyclic analogues of 5,10-dideaza-5,6,7,8-tetrahydrofolic acid” (J Med Chem, 1992).

For data set [1], the system named is CCRF-CEM. Kind of data set: Compound was evaluated for reversal of growth inhibition against human lymphoblastic leukemic CCRF-CEM cells at 0.46 uM concentration and with 300 uM of AICA. It is filed as functional.
The subject of data set [2] is CCRF-CEM. Kind of data set: Compound was evaluated for reversal of growth inhibition against human lymphoblastic leukemic CCRF-CEM cells at 0.46 uM concentration and with 5 uM of Thymidine. The format is functional.
For data set [3], the system named is CCRF-CEM. The data set can be described thus: Cytotoxicity against human lymphoblastic leukemic CCRF-CEM cell line was evaluated as the concentration required for 50% inhibition of the growth of the control value. The format is functional, cell-based. An outline of the steps: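 CCRF-CEM cells in RPMI 1640 with 10% dialyzed FBS, 16 mM HEPES and 8 mM MOPS, seeded at 4.8×10⁴ cells/well. Duplicate wells got graded concentrations diluted from a 4 mg/mL DMSO stock. After 72 h (95% air/5% CO₂), cells were counted on a Coulter counter. IC50 was taken from dose-response curves as 50% growth inhibition versus control.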

Data set [4] has as its system CCRF-CEM. Kind of data set: Compound was evaluated for reversal of growth inhibition against human lymphoblastic leukemic CCRF-CEM cells at 0.46 uM concentration and with 100 uM of hypoxanthine. The format is functional.
A short description of data set [5]: In vivo antitumor activity against 6C3HED tumor type after intraperitoneal administration of 400 mg/kg. It is filed as functional. Particulars: ip. An outline of the steps: (§1)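 6C3HED lymphosarcoma: 1–2 mm³ fragments implanted sc by trocar in the axilla of syngeneic C3H mice. Dosing ip twice daily for 8 days, starting 24 h after implant. One day after the last dose, tumor volume was taken as L(W²)/2 and compared with controls to give % inhibition. Deaths over group size were recorded.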

Data set [6] deals with Mus musculus. The data set can be described thus: In vivo antitumor activity against 6C3HED tumor type was expressed as toxic deaths/total treated mice at 400 mg/kg dose; 2/10. The format is ADME, organism-based. On the set-up: dose 400 mg/kg.
For data set [7], the system named is Mus musculus. Kind of data set: In vivo antitumor activity against […] tumor type was expressed as toxic deaths/total treated mice at 100 mg/kg dose given once daily for 10 days; 1/10. The format is ADME, organism-based. The arrangement: dose 100 mg/kg. The note with it: 240 h.
For data set [8], the system named is Mus musculus. The data set can be described thus: In vivo antitumor activity against […] tumor type was expressed as toxic deaths/total treated mice at 200 mg/kg dose given once daily for 10 days; 0/10. It is filed as ADME, organism-based. On the set-up: dose 200 mg/kg. Particulars: 240 h.
The subject of data set [9] is Mus musculus. The data set can be described thus: In vivo antitumor activity against […] tumor type was expressed as toxic deaths/total treated mice at 50 mg/kg dose given once daily for 10 days; 2/10. The format is ADME, organism-based. On the set-up: dose 50 mg/kg. The note with it: 240 h.
Data set [10] is described as follows: In vivo antitumor activity against […] tumor type after intraperitoneal administration of 100 mg/kg dose given once daily for 10 days. It is filed as functional. Particulars: ip, 240 h. An outline of the steps:
(§2)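 C3H mammary adenocarcinoma fragments (1–2 mm³) were trocar-implanted sc axillary in syngeneic C3H mice. Treatment was ip once daily for 10 days, beginning 24 h post-implant. Tumor width and length were measured one day after the final dose, with V = L(W²)/2. Growth inhibition was calculated against untreated controls, and toxicity/total was noted.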

Data set [11] can be described thus: In vivo antitumor activity against […] tumor type after intraperitoneal administration of 200 mg/kg dose given once daily for 10 days. Particulars: ip, 240 h. It is filed as functional. An outline of the steps:
as §2

Data set [12] can be described thus: In vivo antitumor activity against […] tumor type after intraperitoneal administration of 50 mg/kg dose given once daily for 10 days. Particulars: ip, 240 h. The format is functional. The procedure, abridged:
as §2

A short description of data set [13]: In vivo antitumor activity against lymphosarcoma tumor type after intraperitoneal administration of 100 mg/kg dose given twice daily for 8 days. Particulars: ip, 192 h. It is filed as functional. The procedure, abridged:
as §1

Data set [14] is described as follows: In vivo antitumor activity against lymphosarcoma tumor type after intraperitoneal administration of 200 mg/kg dose given twice daily for 8 days. It is filed as functional. Particulars: ip, 192 h. The procedure, abridged:
as §1

The nature of data set [15]: In vivo antitumor activity against lymphosarcoma tumor type after intraperitoneal administration of 50 mg/kg dose given twice daily for 8 days. The format is functional. Particulars: ip, 192 h. An outline of the steps:
as §1

In data set [16] the test system is Mus musculus. Kind of data set: In vivo antitumor activity against lymphosarcoma tumor type was expressed as toxic deaths/total treated mice at 100 mg/kg dose given twice daily for 8 days; 0/9. It is filed as ADME, organism-based. The arrangement: dose 100 mg/kg. Particulars: 192 h.
Data set [17] deals with Mus musculus. The data set can be described thus: In vivo antitumor activity against lymphosarcoma tumor type was expressed as toxic deaths/total treated mice at 50 mg/kg dose given twice daily for 8 days; 0/10. The format is ADME, organism-based. On the set-up: dose 50 mg/kg. Particulars: 192 h.
Data set [18] in a line: In vivo antitumor activity against C3H mammary tumor type after intraperitoneal administration of 400 mg/kg dose given once daily for 10 days. Particulars: ip, 240 h.
Data set [19] has as its system Mus musculus. Kind of data set: In vivo antitumor activity against C3H mammary tumor type was expressed as toxic deaths/total treated mice at 400 mg/kg dose given once daily for 10 days; 2/10. The note with it: 240 h.

Usually Inhibition stands for the percentage by which the read-out fell short of the control. By IC50 is commonly meant the concentration that inhibits the measured activity by half. Low values mean greater potency, high ones weaker potency. What is called inhibition in vivo is the percentage by which the read-out fell short of the control.

In the case of `Nc1nc(N)c(CCCNc2ccc(C(=O)N[C@@H](CCC(=O)O)C(=O)O)cc2)c(O)n1`, the results for the Inhibition in the data set on CCRF-CEM [1], in the data set with CCRF-CEM [2] and with CCRF-CEM [4] were 55%, 77% and 0%, respectively. Also, the IC50 in the data set on CCRF-CEM [3] came to 0.198 µM.

Molecule `Cc1nc(N)[nH]c(=O)c1CCCCc1ccc(C(=O)N[C@@H](CCC(=O)O)C(=O)O)cc1` gave an IC50 in the data set on CCRF-CEM [3] of 2.33 µM.

`Nc1nc2c(c(=O)[nH]1)C[C@@H](CCc1ccc(C(=O)N[C@@H](CCC(=O)O)C(=O)O)cc1)CN2` [LOMETREXOL] yielded a half-inhibitory concentration (IC50) in the data set with CCRF-CEM [3] of 0.016 µM.

In the data set on CCRF-CEM [3], `Nc1nc(N)c(CCCCc2ccc(C(=O)N[C@@H](CCC(=O)O)C(=O)O)cc2)c(N)n1` came in with an IC50 of 0.042 µM.

Molecule `Nc1nc(N)c(CCCCc2ccc(C(=O)N[C@@H](CC(=O)O)C(=O)O)cc2)c(O)n1` came in with an IC50 with CCRF-CEM [3] greater than 48 µM.

Turning to `Nc1nc(N)c(CCCCc2ccc(C(=O)N[C@@H](CCC(=O)O)C(=O)O)cc2)c(=O)[nH]1` [DIDEAZAACYCLOTETRAHYDROFOLIC ACID], the inhibition in vivo at 400 mg/kg in [5] was 100%; in data set [18] it was 78%. Further, the Toxicity was 2 in the data set with Mus musculus [6]; 1 with Mus musculus [7]; 0 with Mus musculus [8]; 2 in the data set on Mus musculus [9]; 0 in the data set on Mus musculus [16]; 0 in the data set on Mus musculus [17]. Also, in the data set on Mus musculus [19], the Toxicity stood at 2. For the same molecule, the inhibition in vivo at 100 mg/kg in [10] is 37%; in data set [13] it was 66%. Further, the inhibition in vivo at 200 mg/kg in [11] worked out at 36%; in data set [14], 92%. Besides, the inhibition in vivo at 50 mg/kg in data set [12] is 17%; in [15], 44%. In addition, the Inhibition is 0% with CCRF-CEM [1], 80% with CCRF-CEM [2] and 0% in the data set with CCRF-CEM [4]. In the data set with CCRF-CEM [3], half-maximal inhibition (IC50) required 0.132 µM.

In the data set on CCRF-CEM [3], `Nc1nc(N)c(CCCCc2ccc(C(=O)N[C@@H](CCC(=O)O)C(=O)O)s2)c(O)n1` had an IC50 of 0.059 µM.

`Nc1nc(O)c(CCCCc2ccc(C(=O)N[C@@H](CCC(=O)O)C(=O)O)cc2)c(O)n1` had a half-maximal inhibitory concentration (IC50) in the data set on CCRF-CEM [3] of 39.8 µM.

Regarding `Nc1nc(N)c(CCCCCCCCCC(=O)N[C@@H](CCC(=O)O)C(=O)O)c(O)n1`, the IC50 with CCRF-CEM [3] is greater than 47.1 µM.

In the data set with CCRF-CEM [3], `Nc1nc(N)c(CCCCc2csc(C(=O)N[C@@H](CCC(=O)O)C(=O)O)c2)c(O)n1` returned an IC50 of 0.142 µM.

`Nc1nc(N)c(CCCCc2ccc(C(=O)N[C@@H](Cc3ccccc3)C(=O)O)cc2)c(O)n1` registered an IC50 in the data set with CCRF-CEM [3] greater than 44.5 µM.
